Two compounds from ChEMBL document CHEMBL3808276, “Identification of Adenine and Benzimidazole Nucleosides as Potent Human Concentrative Nucleoside Transporter 2 Inhibitors: Potential Treatment for Hyperuricemia and Gout” (J Med Chem, 2016) can be followed below.

One may read the IC50 as the concentration at which inhibition is half-maximal. A word on the solubility: it is the dissolved amount per volume that the medium holds. Usually clearance stands for the volume of plasma or blood freed of the substance per unit of time. The half-life is the time in which the quantity being followed falls by half. Usually AUC(0-inf) stands for the area under the concentration-time curve extrapolated to infinity. The Cmax is the highest concentration seen after dosing. Usually Tmax stands for the time at which the peak concentration occurs. A word on the bioavailability: it is the share of a dose that reaches the circulation, judged against a reference dose that is usually intravenous.

Data set [1] concerns the target T1, Sodium/nucleoside cotransporter 2 (Homo sapiens, UniProt O43868).
T1 sequence (O43868 whole entry): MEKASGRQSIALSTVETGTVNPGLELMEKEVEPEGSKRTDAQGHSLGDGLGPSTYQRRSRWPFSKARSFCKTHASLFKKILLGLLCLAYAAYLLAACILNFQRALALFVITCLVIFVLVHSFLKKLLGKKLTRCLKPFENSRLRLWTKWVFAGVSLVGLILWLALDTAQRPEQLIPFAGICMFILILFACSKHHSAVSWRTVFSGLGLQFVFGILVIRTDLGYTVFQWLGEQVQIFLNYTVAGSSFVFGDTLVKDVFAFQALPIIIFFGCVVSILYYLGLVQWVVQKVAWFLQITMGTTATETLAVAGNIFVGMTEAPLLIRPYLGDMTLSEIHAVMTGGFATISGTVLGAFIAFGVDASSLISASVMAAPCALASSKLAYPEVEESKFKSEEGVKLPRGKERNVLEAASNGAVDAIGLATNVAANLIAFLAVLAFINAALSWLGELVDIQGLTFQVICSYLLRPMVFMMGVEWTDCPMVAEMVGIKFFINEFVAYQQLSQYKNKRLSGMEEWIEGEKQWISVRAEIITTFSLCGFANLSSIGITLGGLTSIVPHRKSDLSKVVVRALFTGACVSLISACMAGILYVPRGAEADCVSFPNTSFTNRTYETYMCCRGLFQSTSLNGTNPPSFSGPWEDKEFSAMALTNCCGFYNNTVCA
The data set can be described thus: Inhibition of human CNT2 expressed in African green monkey COS7 cells assessed as reduction of [14C]-inosine uptake by liquid scintillation counting analysis. The format is cell-based, COS-7. An outline of the steps: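 COS-7 cells transiently transfected with hCNT2 in pCI-neo, assayed after 2 days. Pretreated in Na+-free choline buffer, 37 °C, 2×10 min. Uptake of 10 µM [14C]inosine for 30 min at 37 °C with 10 µM NBMPR, ±Na+, pH 7.4. Na+-dependent uptake set as 100%; lysate counted by scintillation. IC50 by nonlinear regression, ≥3 experiments; top concentration 100 µM.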

A short description of data set [2]: Solubility of compound in JP2 at pH 6.8 after 1 hr at 37 degC. As to conditions: JP2, pH 6.8. Format: physicochemical. An outline of the steps:
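Solubility measured in JP2, a 1:1 mix of pH 6.8 phosphate buffer and water, after incubation for 1 h at 37 °C.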

For data set [3], the target named is T2, Sodium/nucleoside cotransporter 2 (Rattus norvegicus, UniProt Q62773).
T2 sequence (Q62773 whole entry): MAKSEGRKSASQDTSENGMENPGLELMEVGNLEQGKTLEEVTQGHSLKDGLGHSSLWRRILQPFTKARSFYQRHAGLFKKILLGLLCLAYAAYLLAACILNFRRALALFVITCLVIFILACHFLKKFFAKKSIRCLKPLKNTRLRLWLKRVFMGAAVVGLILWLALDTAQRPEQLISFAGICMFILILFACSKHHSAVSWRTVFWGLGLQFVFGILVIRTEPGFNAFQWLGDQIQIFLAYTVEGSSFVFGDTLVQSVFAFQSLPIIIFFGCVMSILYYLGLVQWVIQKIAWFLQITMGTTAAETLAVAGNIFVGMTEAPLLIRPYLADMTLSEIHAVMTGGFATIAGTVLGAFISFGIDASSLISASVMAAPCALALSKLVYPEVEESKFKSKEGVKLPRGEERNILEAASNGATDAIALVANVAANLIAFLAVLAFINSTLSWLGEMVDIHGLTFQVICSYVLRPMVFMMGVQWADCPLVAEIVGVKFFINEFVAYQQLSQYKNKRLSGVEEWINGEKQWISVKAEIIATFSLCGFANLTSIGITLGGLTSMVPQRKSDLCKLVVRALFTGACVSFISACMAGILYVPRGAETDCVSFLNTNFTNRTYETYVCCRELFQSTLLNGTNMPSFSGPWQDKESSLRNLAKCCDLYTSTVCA
As to the kind of experiment: Inhibition of rat CNT2 expressed in African green monkey COS7 cells assessed as reduction of [14C]-inosine uptake by liquid scintillation counting analysis. The format is cell-based, COS-7. In outline:
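rCNT2 transiently expressed in COS-7 cells, used 2 days post-transfection. 10 µM [14C]inosine uptake at 37 °C for 30 min in the presence of 10 µM NBMPR. Uptake run with Na+ or with choline replacing Na+, pH 7.4; the Na+-dependent difference defined 100% transport. Scintillation read-out; IC50 by nonlinear regression, ≥3 independent runs.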

Data set [4] relates to Rattus norvegicus. The data set can be described thus: Suppression of adenosine/inosine/guanosine mixture-induced elevation of uric acid level in potassium oxonate-treated Sprague-Dawley rat plasma at 1 to 10 mg/kg, po measured after 1 hr by phosphotungstic acid method. The format is functional, organism-based. An outline of the steps: (§1)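 Male SD rats, 5 weeks old, fasted overnight, given potassium oxonate 100 mg/kg sc. After 1 h, a purine mix (adenosine:inosine:guanosine 1:1:1, 50 mg/kg) was given orally together with the test compound (50, or 0.1–10 mg/kg). Aortic blood taken 1 h later under anesthesia; plasma uric acid measured by phosphotungstic acid method. Mean ± SEM; Student's t or Dunnett's test.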

Data set [5] is described as follows: Clearance in Sprague-Dawley rat at 1 mg/kg, iv by LC/MS analysis. Format: ADME, organism-based. As to conditions: in vivo. An outline of the steps:
(§2)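 Male SD rats, 6 weeks old, fasted 16 h; 1.0 mg/mL/kg tail-vein bolus in dimethylacetamide/5% glucose (1:1 v/v). Jugular blood at 2 min and 0.25–24 h. Plasma deproteinized with acetonitrile plus warfarin internal standard, then LC/MS. Noncompartmental analysis; CLtot, Vdss and t1/2 derived from the iv data.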

Data set [6] can be described thus: Volume of distribution at steady state in Sprague-Dawley rat at 1 mg/kg, iv by LC/MS analysis. The settings on record: in vivo, read-out: Vdss. Format: ADME, organism-based. In outline: as §2
Data set [7] is described as follows: Half life in Sprague-Dawley rat at 1 mg/kg, iv by LC/MS analysis. As to conditions: in vivo. The format is ADME, organism-based. An outline of the steps:
as §2

A short description of data set [8]: AUC (0 to infinity) in Sprague-Dawley rat at 1 mg/kg, iv by LC/MS analysis. As to conditions: in vivo. Format: ADME, organism-based. The arrangement: dose 1 mg/kg, route intravenous, time infinity. In outline:
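Male SD rats (6 weeks old, fasted 16 h) received a tail-vein bolus of 1.0 mg/mL/kg in dimethylacetamide/5% glucose (1:1 v/v). Heparinized jugular blood was drawn at 2 min and 0.25, 1, 2, 4, 6, 8 and 24 h. Plasma was acetonitrile-deproteinized with warfarin internal standard and run by gradient LC on a C18 column, calibrated 1-5000 ng/mL. AUC came from noncompartmental analysis.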

Data set [9] is described as follows: Cmax in Sprague-Dawley rat at 10 mg/kg, po by LC/MS analysis. The arrangement: dose 10 mg/kg, route oral. The format is ADME, organism-based. The settings on record: in vivo. In outline: (§3)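 Male SD rats, 6 weeks old, fasted 16 h; oral dose 10 mg/5 mL/kg as a suspension in 0.5% sodium carboxymethylcellulose. Jugular blood at 0.25, 0.5, 1, 2, 4, 6, 8 and 24 h. Acetonitrile-deproteinized plasma with warfarin internal standard analysed by LC/MS. Parameters from noncompartmental analysis.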

Data set [10] is described as follows: Tmax in Sprague-Dawley rat at 10 mg/kg, po by LC/MS analysis. The format is ADME, organism-based. As to conditions: in vivo. In outline: as §3
Data set [11] in a line: AUC (0 to infinity) in Sprague-Dawley rat at 10 mg/kg, po by LC/MS analysis. The format is ADME, organism-based. The arrangement: dose 10 mg/kg, route oral, time infinity. As to conditions: in vivo. In outline:
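Fasted (16 h) 6-week-old male SD rats were dosed orally at 10 mg/5 mL/kg as a suspension in 0.5% sodium carboxymethylcellulose. Heparinized jugular blood was sampled at 0.25, 0.5, 1, 2, 4, 6, 8 and 24 h. Plasma was deproteinized with acetonitrile plus warfarin internal standard and quantified by gradient C18 LC against a 1-5000 ng/mL standard curve. AUC was derived noncompartmentally.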

Data set [12] in a line: Oral bioavailability in Sprague-Dawley rat at 10 mg/kg by LC/MS analysis. The format is ADME, organism-based. As to conditions: in vivo. In outline:
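Oral F in fasted male SD rats from noncompartmental AUCs. Oral arm: 10 mg/kg suspended in 0.5% CMC-Na. IV arm: 1.0 mg/kg in dimethylacetamide/5% glucose. F = (AUCpo/AUCiv)×(dose iv/dose po)×100. Plasma measured by LC/MS.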

Data set [13] concerns Rattus norvegicus. As to the kind of experiment: Suppression of adenosine/inosine/guanosine mixture-induced elevation of uric acid level in potassium oxonate-treated Sprague-Dawley rat plasma at 50 mg/kg, po measured after 1 hr by phosphotungstic acid method. The format is functional. In outline:
as §1

Values after ≈ are worked out from the molar mass of the structure shown. Active and inactive are the calls of the source. The calls are words filed in the database; no cut-off is given here.

Turning to `OCCCCOc1cc(CNc2nc3ccccc3n2[C@@H]2O[C@H](CO)[C@@H](O)[C@H]2O)ccc1-c1ccccc1`, the IC50 in data set [1] worked out at 62 nM; in data set [3], 1500 nM. This compound also showed a solubility at 1 h in data set [2] of 120 µg/mL (≈ 231 µM). Moreover, the result in the data set with Rattus norvegicus [4] was Active. The clearance in data set [5] was 6.57 mL/min/kg. Also, the Vd in data set [6] was 0.117 L/kg. In data set [7], this compound gave a half-life of 1.7 h. The results for the AUC(0-inf) in data set [8] and in [11] were 5 µM·h and 0.25 µM·h, respectively. Also, the Cmax in [9] was 110 nM. In addition, the Tmax in data set [10] was 0.83 h. This compound also came in with a bioavailability in data set [12] of 0.51%.

For the compound `Nc1ncnc2c1nc(NCc1ccc(-c3ccccc3)c(OCCCCO)c1)n2[C@@H]1O[C@H](CO)[C@@H](O)[C@H]1O`, the IC50 is 940 nM in data set [1] and 38000 nM in [3]. In [2], this compound returned a solubility at 1 h of 190 µg/mL (≈ 354 µM). The Activity in the data set on Rattus norvegicus [13] was determined as 42%.
